What is called Kp is tissue or fluid exposure divided by exposure in the circulation. For orientation: EC50 means the midpoint of the concentration-response curve. Read a low EC50 as an effect from little substance. By half-life is commonly meant the time in which the quantity being followed falls by half. High values mean slow loss, low ones fast loss. One may read the IC50 as the concentration at which inhibition is half-maximal. Higher therefore signals lower potency. Usually fraction unbound stands for the share of the substance not bound to proteins or other matrix. High values mean weak binding, low ones extensive binding. What is called Tmax is the time from dosing to the highest level. Usually AUC(0-t) stands for exposure summed from dosing to a finite time, without extrapolation to infinity. A higher AUC(0-t) goes with high exposure. A word on the Cmax: it is the peak of the concentration-time curve.

15 compounds from ChEMBL document CHEMBL4229565 (J Med Chem, 2018) can be followed below.

The nature of data set [1]: Intrinsic clearance in CD1 mouse liver microsomes at 1 uM measured up to 30 mins by UPLC-MS/MS method. The format is ADME, microsome. Conditions: 0.5 h. (In general: Liver microsomes are a subcellular fraction often used to study metabolism.)
A short description of data set [2]: Ratio of drug level in NMRI mouse brain to plasma at 0.5 mg/kg, iv after 5 to 30 mins by UPLC/MS/MS analysis. Conditions: brain and plasma.
Data set [3] concerns Trypanosoma brucei brucei. Briefly: Antitrypanosomal activity against bloodstream form of Trypanosoma brucei brucei s427 after 69 hrs by resazurin-based […] analysis. The class given is functional, organism-based. Conditions: s427, 69 h. Summed up: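 Bloodstream T. b. brucei s427 was grown in modified HMI9 (56 μM 1-thioglycerol in place of 2-mercaptoethanol) and counted by hemocytometer. Cells (10^4/ml) were added to compound in DMSO and incubated 69 h at 37 °C, 5% CO2. Resazurin (50 μM final) was then added for 4 h more. Fluorescence read at ex 528/em 590 nm.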
(In general: Alamar Blue is a resazurin reagent that responds to reducing activity.)

Data set [4] is described as follows: Half life in CD1 mouse plasma at 50 uM by UPLC-MS/MS analysis. The class given is ADME, cell-free.
Data set [5] is described as follows: Inhibition of Trypanosoma brucei NMT using [3H]-myristoyl-coA/biotinylated CAP5.5 as substrate after 50 mins by scintillation proximity assay. Put shortly: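 TbNMT scintillation proximity assay at 22–23 °C, with test compound dilutions added in DMSO. Reaction: 30 mM Tris pH 7.4, 0.5 mM EDTA, 0.5 mM EGTA, 1.25 mM DTT, 0.1% Triton X-100, 0.125 μM [3H]myristoyl-coA, 0.5 μM biotinylated CAP5.5 peptide, 5 nM enzyme. Enzyme added first, then substrate mix to start; stopped after 50 min with phosphoric acid pH 4.0/MgCl2/SPA beads; scintillation counting.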
In general terms: In a scintillation proximity assay essentially only radioactivity close to the scintillant gives light.

Data set [6] can be described thus: Drug metabolism in CD1 mouse plasma assessed as 4-(azepan-1-yl)-3-(4-methoxyphenylsulfonamido)benzoic acid formation at 50 uM incubated for 30 to 180 mins by UPLC-MS/MS analysis. The format is ADME, cell-free.
Data set [7] has as its target Voltage-gated inwardly rectifying potassium channel KCNH2 (Homo sapiens, UniProt Q12809). Briefly: Inhibition of human ERG by patch clamp assay.
Data set [8] in a line: Fraction unbound in CD1 mouse plasma at 10 ug/ml after 5 hrs by UPLC-MS/MS analysis.
In data set [9] the target is T1, Glycylpeptide N-tetradecanoyltransferase 1 (Homo sapiens, UniProt P30419).
T1 sequence (P30419 whole entry): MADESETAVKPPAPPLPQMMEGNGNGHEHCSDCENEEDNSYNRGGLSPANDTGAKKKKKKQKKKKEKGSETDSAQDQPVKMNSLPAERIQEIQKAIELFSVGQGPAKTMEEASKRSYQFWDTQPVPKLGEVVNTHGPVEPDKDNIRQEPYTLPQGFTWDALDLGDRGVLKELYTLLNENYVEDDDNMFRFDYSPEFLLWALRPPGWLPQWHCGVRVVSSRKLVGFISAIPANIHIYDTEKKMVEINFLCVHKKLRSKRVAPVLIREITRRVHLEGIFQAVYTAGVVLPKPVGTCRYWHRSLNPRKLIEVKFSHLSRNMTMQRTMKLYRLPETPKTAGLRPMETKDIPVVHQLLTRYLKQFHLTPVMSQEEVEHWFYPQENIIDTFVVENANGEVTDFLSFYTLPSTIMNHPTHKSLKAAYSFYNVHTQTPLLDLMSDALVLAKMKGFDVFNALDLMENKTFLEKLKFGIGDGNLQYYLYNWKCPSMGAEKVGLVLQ
Briefly: Inhibition of human NMT1 using [3H]-myristoyl-coA/biotinylated CAP5.5 as substrate after 15 mins by scintillation proximity assay.

Another data set deals with human NMT. Briefly: Therapeutic index, ratio of IC50 for human NMT to EC50 for bloodstream form of Trypanosoma brucei brucei s427. The class given is toxicity. The note with it: read-out: Ratio IC50/EC50.
Data set [10] deals with human NMT1 versus Trypanosoma brucei NMT. Briefly: Selectivity ratio of IC50 for human NMT1 to IC50 for Trypanosoma brucei NMT. The class given is toxicity. Conditions: read-out: Ratio IC50. Summed up: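 Both enzymes assayed by SPA in the same buffer: 0.125 μM [3H]myristoyl-coA, 0.5 μM biotinylated CAP5.5 peptide, 5 nM NMT, 22–23 °C. Reactions stopped at 15 min for HsNMT1 and 50 min for TbNMT. The ratio is HsNMT IC50 divided by TbNMT IC50.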

The nature of data set [11]: Tmax in NMRI mouse at 50 mg/kg, po administered via gavage by UPLC/MS/MS analysis. The format is ADME, organism-based. The note with it: in vivo.
For data set [12], the system named is Trypanosoma brucei brucei. Briefly: Antitrypanosomal activity against Trypanosoma brucei brucei s427 trypomastigotes infected in NMRI mouse at 10 mg/kg, po administered twice daily for 4 days starting from day 3 post infection. The class given is functional, organism-based. Summed up: (§1)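 Stage 1 HAT model: female NMRI mice infected with T. brucei s427. Compound given orally twice a day for 4 days, starting day 3 postinfection. Outcome scored as cure versus relapse.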

Data set [13] is described as follows: AUC (0 to 8 hrs) in NMRI mouse at 50 mg/kg, po administered via gavage by UPLC/MS/MS analysis. The format is ADME, organism-based. More on the design: dose 50 mg/kg, time < 8 hr, route oral. Conditions: in vivo.
In data set [14] the test system is Trypanosoma brucei brucei. Briefly: Antitrypanosomal activity against Trypanosoma brucei brucei GVR35 trypomastigotes infected in NMRI mouse assessed as reduction in parasitaemia level at 50 to 200 mg/kg, po administered twice daily for 5 days starting from day 21 post infection. The format is functional, organism-based.
The nature of data set [15]: Cmax in NMRI mouse at 50 mg/kg, po administered via gavage by UPLC/MS/MS analysis. The format is ADME, organism-based. More on the design: dose 50 mg/kg, route oral. The note with it: in vivo.
For data set [16], the system named is Trypanosoma brucei brucei. Briefly: Antitrypanosomal activity against Trypanosoma brucei brucei GVR35 trypomastigotes infected in CF1 mdr1a deficient mouse assessed as reduction in parasitaemia level at 50 mg/kg, po administered twice daily for 5 days starting from day 21 post infection. The class given is functional, organism-based. Summed up:
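Stage 2 HAT model using CF-1 mdr1a-deficient mice infected with T. b. brucei GVR35. Compound given orally twice daily for 5 days from day 21 postinfection. Comparator arms: Berenil or melarsoprol given intraperitoneally once daily.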

The subject of data set [17] is Trypanosoma brucei brucei. Briefly: Antitrypanosomal activity against Trypanosoma brucei brucei s427 trypomastigotes infected in NMRI mouse at 0.3 to 3 mg/kg, po administered twice daily for 4 days starting from day 3 post infection. The class given is functional, organism-based. Put shortly:
as §1

Data set [18] in a line: Toxicity in NMRI mouse administered orally for twice per day for 3 days. The format is organism-based. Conditions: in vivo, po.

The source made the active and inactive calls. The rule behind the calls is not given here.

Chain of Voltage-gated inwardly rectifying potassium channel KCNH2 (Q12809 whole entry): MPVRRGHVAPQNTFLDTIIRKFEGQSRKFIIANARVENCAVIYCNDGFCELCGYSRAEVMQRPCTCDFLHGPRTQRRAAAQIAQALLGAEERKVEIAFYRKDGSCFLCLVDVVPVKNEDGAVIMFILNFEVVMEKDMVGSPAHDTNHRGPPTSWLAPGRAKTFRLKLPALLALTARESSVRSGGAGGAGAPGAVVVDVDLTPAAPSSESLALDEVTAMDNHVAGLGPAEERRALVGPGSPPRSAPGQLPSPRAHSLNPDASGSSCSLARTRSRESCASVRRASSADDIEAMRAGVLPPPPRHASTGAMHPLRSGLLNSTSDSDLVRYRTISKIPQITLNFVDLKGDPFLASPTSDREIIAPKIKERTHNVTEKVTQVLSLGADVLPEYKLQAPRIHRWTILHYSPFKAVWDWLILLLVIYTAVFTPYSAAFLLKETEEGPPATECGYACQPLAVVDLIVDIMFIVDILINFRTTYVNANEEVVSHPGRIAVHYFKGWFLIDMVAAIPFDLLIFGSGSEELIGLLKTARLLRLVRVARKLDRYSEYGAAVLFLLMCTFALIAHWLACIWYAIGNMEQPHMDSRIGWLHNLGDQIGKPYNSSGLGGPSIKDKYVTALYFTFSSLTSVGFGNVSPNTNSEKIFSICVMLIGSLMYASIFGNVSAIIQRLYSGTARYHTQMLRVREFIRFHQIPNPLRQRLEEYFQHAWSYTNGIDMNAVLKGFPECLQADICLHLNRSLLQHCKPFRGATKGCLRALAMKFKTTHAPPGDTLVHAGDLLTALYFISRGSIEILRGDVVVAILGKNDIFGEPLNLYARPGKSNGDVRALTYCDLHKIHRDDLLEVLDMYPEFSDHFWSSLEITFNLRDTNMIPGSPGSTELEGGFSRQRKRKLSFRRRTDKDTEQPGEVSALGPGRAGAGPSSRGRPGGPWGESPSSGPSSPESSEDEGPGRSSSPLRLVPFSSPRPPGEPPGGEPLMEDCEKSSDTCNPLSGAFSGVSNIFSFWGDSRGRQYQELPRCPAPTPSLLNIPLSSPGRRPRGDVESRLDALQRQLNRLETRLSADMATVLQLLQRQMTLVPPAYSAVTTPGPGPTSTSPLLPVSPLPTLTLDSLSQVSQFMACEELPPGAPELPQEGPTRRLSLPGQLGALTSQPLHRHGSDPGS

As to `CC(C)Cc1ccc2nn(C)cc2c1N(C(F)F)S(=O)(=O)c1ccc(CCCCC2CCN(C)CC2)cc1`, the CLH in [1] stood at 2.3 mL/min/g. The Kp in data set [2] was 1.9.
For `COC(=O)c1ccc(N2CCCCCC2)c(NS(=O)(=O)c2ccc(CCCCC3CCN(C)CC3)cc2)c1`, the EC50 in data set [3] was determined as 0.02 µM. The compound also displayed a half-life at 50 µM in [4] of less than 0.25 h. In addition, half-maximal inhibition in data set [5] (IC50) was put at 0.006 µM. Also, in data set [6], the Drug metabolism result is on record as “Metabolite_Detected”.
On to `CC(C)Cc1ccc2ncccc2c1NS(=O)(=O)c1ccc(CCCO[C@@H]2C[C@H]3CC[C@@H](C2)N3C)cc1`, for which the IC50 in data set [7] was found to be 1.6 µM; in data set [5], 0.007 µM. In data set [3], this compound gave an EC50 of 0.091 µM. This compound registered a CLH in data set [1] of 1.5 mL/min/g. Besides, the fraction unbound at 5 h, 10 ug/ml in [8] stood at 0.18.
As to `CC(C)Cc1ccc2nn(C)cc2c1NS(=O)(=O)c1ccc(CCCO[C@@H]2C[C@H]3CC[C@@H](C2)N3C)cc1`, the values for the IC50 in data set [7] and in data set [5] were 3.3 µM and 0.005 µM, respectively. For the same compound, in [3], the EC50 was found to be 0.039 µM. Besides, the CLH in [1] is 1.4 mL/min/g.
Turning to `CC(C)Cc1ccc2nn(C)cc2c1NS(=O)(=O)c1ccc(CCCOC[C@@H]2CCCN2C)cc1`, the values for the IC50 in data set [7] and in data set [5] were 3 µM and less than 0.005 µM, respectively. In addition, in data set [3], the EC50 is 0.031 µM. Also, the CLH in data set [1] came to 3.7 mL/min/g.
For `CC(C)Cc1ccc2ncccc2c1NS(=O)(=O)c1ccc(CCCN2CCN3CCC[C@@H]3C2)cc1`, the IC50 in [7] is 1.3 µM; in data set [5], less than 0.005 µM. In data set [3], this compound yielded an EC50 of 0.04 µM. Further, the CLH in [1] stood at 6.2 mL/min/g. The fraction unbound at 5 h, 10 ug/ml in [8] was determined as 0.17.
`CC(C)Cc1ccc2nn(C)cc2c1NS(=O)(=O)c1ccc(CCCOC[C@H]2COCCN2C)cc1`: the IC50 in data set [7] is 3.1 µM; in data set [5], 0.007 µM. In data set [3], this compound registered an EC50 of 0.22 µM. The same compound displayed a CLH in [1] of 20 mL/min/g.
Compound `CC(C)Cc1ccc2ncccc2c1NS(=O)(=O)c1ccc(CCCCN2CCCN(C)CC2)cc1` came in with an EC50 in [3] of 0.059 µM. This compound also returned a CLH in [1] of 1.8 mL/min/g. In [8], this compound registered a fraction unbound at 5 h, 10 ug/ml of 0.093. This compound also gave a half-inhibitory concentration (IC50) in data set [5] of 0.006 µM.
With `Cn1cc2c(NS(=O)(=O)c3ccc(Br)cc3)c(N3CCCC3)ccc2n1`, the IC50 is more than 100 µM in data set [9] and 27 µM in [5]. The compound also showed an EC50 in data set [3] of 24 µM. Moreover, in data set [1], the CLH came out at 33 mL/min/g. Besides, the selectivity ratio was more than 4.1 in the data set on human NMT and more than 3.7 in data set [10].
For the compound `COC(=O)c1ccc(N2CCCC2)c(NS(=O)(=O)c2ccc(Br)cc2)c1`, the IC50 was more than 100 µM in data set [9] and 0.8 µM in data set [5]. In [3], this compound had an EC50 of 21 µM. The selectivity ratio in the data set with human NMT was more than 4.8; in [10], more than 100.
With `CC(C)Cc1ccc2nn(C)cc2c1NS(=O)(=O)c1ccc(CCCCC2CCN(C)CC2)cc1`, in data set [11], the Tmax was 1 h. Besides, the result in data set [12] and in data set [16] was Active. Besides, the IC50 in data set [7] is 3.7 µM; in data set [5], less than 0.005 µM. In addition, in data set [3], a half-maximal effect (EC50) was put at 0.005 µM. The compound also had a CLH in data set [1] of 2.9 mL/min/g. Besides, the fraction unbound at 5 h, 10 ug/ml in data set [8] stood at 0.062. Also, the AUC(0-t) at 8 h in [13] is 48300 ng·h/mL. Further, the outcome in data set [14] and in data set [17] was inactive. In data set [15], this compound showed a Cmax of 11000 ng/mL. In data set [18], the MTD at 72 h is more than 300 mg/kg.
Consider `COC(=O)c1ccc(N2CCCCCC2)c(NS(=O)(=O)c2ccc(OC)cc2)c1`, for which the IC50 in data set [9] is more than 100 µM; in data set [5] it was 1 µM. In data set [3], the midpoint of the response, the EC50, lay at 12 µM. Besides, the selectivity ratio in the data set with human NMT is 8.3; in [10] it was more than 100.
As to `O=S(=O)(Nc1c(C2CCCCC2)ccc2ncccc12)c1ccc(Br)cc1`, the IC50 is more than 100 µM in data set [9] and 63 µM in [5]. In data set [3], this compound returned an EC50 of 39 µM. This compound also had a CLH in data set [1] of 38 mL/min/g. The selectivity ratio with human NMT is more than 2.6; in [10] it was more than 1.6.
For the compound `O=S(=O)(Nc1c(N2CCCC2)ccc2ncccc12)c1ccc(Br)cc1`, the IC50 in [9] stood at 41 µM; in data set [5] it was 7.5 µM. In data set [3], this compound registered an EC50 of 11 µM. In [1], this compound yielded a CLH of 27 mL/min/g. The selectivity ratio stood at 3.7 with human NMT and 5.5 in [10].
For `O=S(=O)(Nc1c(CC2CCCCC2)ccc2ncccc12)c1ccc(Br)cc1`, the results for the IC50 in data set [9] and in [5] were more than 100 µM and 1.4 µM, respectively. For the same compound, in [3], the EC50 was found to be 23 µM. Also, the CLH in data set [1] is 33 mL/min/g. The selectivity ratio was more than 4.3 in the data set with human NMT and more than 71 in [10].
